Series [1] has as its system developing blood vessels of chick embryo. Briefly: Ex ovo chicken embryo chorioallantoic membrane. The series is classed as in vivo. As to conditions: for effect on blood vessel growth and integrity: 10 nM, vs DMSO vehicle; for growth of the blood vessels (change in relative surface area) / vascular integrity (discontinuity of the vessels): 50 nM, 24 and 48 h posttreatment, vs controls. The procedure, abridged:
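Fertilized eggs incubated at 37.5°C and 60% humidity, then opened into 10 cm dishes on day 4. Two days later a 5 mm filter paper carrying test compound (10, 50, 200 nM), reference vascular disrupting agent or DMSO was laid on the CAM between two main vessels. Eggs were incubated 2 more days and photographed at 0, 24 and 48 h. Read-outs: relative surface area of vessels touching the paper, and disruption index (intact segments >10 mm).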

For the next series, the system named is A2780 xenograft. Briefly: Human OC cell xenograft study. The series is classed as in vivo, NMRI nu/nu female nude mice.
A further series deals with HCT8 cells. Briefly: Live cell microscopy. The series is classed as cell-based, human. To be noted: HCT8, 50 nM, 30 cells. The procedure, abridged: (§1)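 HCT116, HCT8 and MCF10A cells were given 50 nM test compound or a reference tubulin agent and imaged on an IncuCyte immediately and for 3 days, at 1 h intervals, in three replicates. Growth curves used mean confluence from six images per time point. Mitotic duration and mitotic fate were scored from time-lapse films: 10 cells per well, 30 cells per condition.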

For another series, the system named is HCT116 cells. As to the kind of experiment: Live cell microscopy. To be noted: HCT116, 50 nM, 30 cells. The format is cell-based, human. The procedure, abridged: as §1
Series [2] deals with HCT116, HCT8 and MCF10A cells. The format is cell-based, human. The procedure, abridged: as §1
In series [3] the test system is cocultures of endothelial colony forming cells (ECFCs) and adipocyte derived stem cells (ADSCs). Briefly: Vascular tube formation assay, disruption of established cords. The series is classed as cell-based, human. The method, boiled down: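 Cocultures of GFP-labelled endothelial colony forming cells and adipocyte-derived stem cells were stimulated with VEGF (20 ng/mL) to form cords. Compounds were added to the established cords at 96 h. Images were taken every 6 h and scored for relative cord length and branch points. pIC50 came from a four-parameter logistic fit of area-under-curve data between 96 and 186 h.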

In another series the test system is OvCar-4 cells. As to the kind of experiment: Time-lapse mitotic index and cell death index in OC cell lines. The series is classed as cell-based, human.
Series [4] concerns cocultures of endothelial colony forming cells (ECFCs) and adipocyte derived stem cells (ADSCs). As to the kind of experiment: Vascular tube formation assay, neoangiogenic. The series is classed as cell-based, human. To be noted: 4.6 nM–10 µM, VEGF 20 ng/mL coapplied on day 0. The procedure, abridged: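 Cocultures of GFP-labelled endothelial colony forming cells and adipocyte-derived stem cells (StemKit). Compounds were co-applied with VEGF (20 ng/mL) on day 0 to follow cord formation. Fluorescent and phase-contrast images (10×) were taken every 6 h for up to 8 days. Cord length (mm/mm2) and branch points were analysed from 3–6 separate samples per condition.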

In a further series the test system is Caco-2 cell monolayers. As to the kind of experiment: Caco-2 permeability assay. The series is classed as in vitro ADME, human. The procedure, abridged: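 Caco-2 monolayers grown to confluence on collagen-coated polycarbonate transwell membranes. Buffer was HBSS with 10 mM HEPES and 15 mM glucose, pH 7.4; the receiver side also held 1% BSA. 5 μM test compound was dosed apically (A-to-B) or basolaterally (B-to-A) at 37°C, 5% CO2. Donor and receiver were sampled at 120 min, in duplicate. Co-applied Lucifer yellow checked integrity. High permeability: Papp A-to-B ≥1.0×10−6 cm/s.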

A further series relates to bovine tubulin protein. As to the kind of experiment: In vitro tubulin polymerization assay. The series is classed as biochemical. To be noted: cell-free, 60 min. The procedure, abridged:
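Commercial kit using bovine tubulin, cell-free. The test compound was tested at 1.0–10 µM. Vincristine and paclitaxel at 3.0 µM served as inhibition and stabilization controls. Compounds were dissolved in DMSO and diluted in sterile water to at most 0.1% DMSO, which was the solvent control. Polymerization was followed by a fluorescent reporter incorporated into microtubules and read continuously at 360/450 nm for 60 min.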

Series [5] has as its system A2780/Adr (drug resistant). Briefly: Fluorometric microculture cytotoxicity assay. The format is cell-based, human. As to conditions: for IC50: A2780/Adr (drug resistant) ovarian carcinoma, 72 h; for IC50 ratio (resistant vs sensitive cells): A2780/Adr vs A2780. The method, boiled down:
(§2)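 FMCA with cells seeded into plates pre-loaded with compound and stored at −20°C or −80°C. Seeding was 1,000–2,500 (384-well) or 5,000–10,000 (96-well) cells/well. Culture media: RPMI 1640 for CCRF-CEM, A2780, A2780/Adr, BXPC-3, U-937 and RPMI 8226; McCoy's for HT29 and HCT116. After 72 h, plates were washed and given fluorescein diacetate buffer for 45 min, then fluorescence was read. Survival index = (treated − blank)/(control − blank); IC50 taken from curves.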

The test system of the next series is OvCar-8 cells. As to the kind of experiment: Time-lapse mitotic index and cell death index in OC cell lines. The format is cell-based, human. As to conditions: OvCar-8, 12.5 nM. The procedure, abridged:
(§3)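 Ovarian OvCar-8, OvCar-4 and CaOv-3 cells were time-lapse filmed for 3 days, starting immediately after adding 12.5 nM test compound, 12.5 nM paclitaxel or vehicle alone. Mitotic index and cell death index were scored from the films at 12, 24, 48 and 72 h.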

Series [6] can be described thus: Plasma levels in the maximal tolerated dose study. The series is classed as in vivo, NMRI nu/nu female mice. The method, boiled down:
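In the maximal tolerated dose study, female NMRI nu/nu mice received test compound PO at 10, 20 or 40 mg/kg. Plasma concentrations were measured 1 and 4 h after dosing.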

The subject of series [7] is panel of eight cancer cell lines. As to the kind of experiment: FMCA, range over the panel of cancer cell lines. To be noted: read-out: IC50, range over cell lines. The series is classed as cell-based, human. The procedure, abridged:
as §2

The next series relates to CaOv-3 cells. Briefly: Time-lapse mitotic index and cell death index in OC cell lines. The series is classed as cell-based, human. As to conditions: CaOv-3, 12.5 nM. The method, boiled down: as §3
Another series relates to MCF10A cells. As to the kind of experiment: Live cell microscopy. The series is classed as cell-based, human. As to conditions: 50 nM, 30 cells. The procedure, abridged: as §1

For `COc1ccc(/C=C\c2cc(OC)c(OC)c(OC)c2)cc1O` [Combretastatin A4, reference compound], in series [1], the “effect on blood vessel growth and integrity” value is given as “ineffective”; the “growth of the blood vessels (change in relative surface area)” value was “significantly suppressed”; the “vascular integrity (discontinuity of the vessels)” value is given as “significantly suppressed”.
Take `COc1ccc2[nH]cc(CCNc3nccc(Nc4cccc5c4ccn5C)n3)c2c1` [NOV202]: the “effect on tumor volume” value in the series with A2780 xenograft (PO 40 mg/kg, 5 days on/2 days off, comparable to paclitaxel 24 mg/kg IV) is “clear antitumor effect”. For the same compound, the “tolerability by body weight measurements” value in the series on A2780 xenograft (PO 10, 20, 40 mg/kg during the treatment) is listed as “well tolerated”. In addition, the figures for the “average duration of mitosis” value in the series with HCT8 cells, in the series on HCT116 cells and with MCF10A cells were 11.8 ± 3.1 h, 26.2 ± 7.1 h and 16.4 ± 5.2 h, respectively. Also, the “cell population growth (cell confluency)” value in series [2] (50 nM, filmed for 3 days) is listed as “strong growth suppression”. Moreover, the “effect on interphase and mitotic microtubule networks” value in series [2] (15–50 nM, data not shown) is recorded as “markedly disrupted or completely wiped out”. For the same compound, the “pIC50, disruption of VEGF stimulated established cords” value in [3] (four-parameter logistic fit of AUC between 96 and 186 h, VEGF 20 ng/mL) is on record as 8.3. Moreover, the “mitotic index (MI)” value is listed as 24.0%±9.5% in the series with OvCar-4 cells (OvCar-4, 12.5 nM, 12 h); 27.0%±4.0% with OvCar-8 cells (12 h); 12.7%±2.5% in the series on CaOv-3 cells (12 h). Besides, the “cell death index (CDI)” value with OvCar-4 cells (OvCar-4, 12.5 nM, 24 h) is 13.7%±1.5%; in the series with OvCar-4 cells (OvCar-4, 12.5 nM, 48 h), 16.3%±2.1%; in the series on OvCar-4 cells (OvCar-4, 12.5 nM, 72 h), 12.0%±1.0%; in the series on OvCar-4 cells (OvCar-4, 50 nM, 24 h) it was 28.7%±6.8%; with OvCar-4 cells (OvCar-4, 50 nM, 48 h), 48.3%±10.7%; in the series with OvCar-4 cells (OvCar-4, 50 nM, 72 h), 59.3%±13.2%. The “cell death index (CDI)” value was 29.0%±9.0% in the series on OvCar-8 cells (24 h); 31.0%±10.5% in the series on OvCar-8 cells (48 h); 30.0%±2.3% in the series on OvCar-8 cells (72 h); 46.0%±1.7% with CaOv-3 cells (24 h); 68.7%±4.2% with CaOv-3 cells (48 h); 77.0%±4.6% with CaOv-3 cells (72 h). Also, the “VEGF-induced cord (tube) formation” value in series [4] is “completely inhibit tube formation”. Moreover, in the series on Caco-2 cell monolayers (bi-directional Caco-2), the Efflux ratio was 1.0. Besides, in the series on Caco-2 cell monolayers (significant efflux: efflux ratio >3.0 and Papp B-to-A ≥1.0×10^−6 cm/s), the Efflux substrate result is “no significant efflux”. Further, the “effect on tubulin polymerization” value in the series with bovine tubulin protein (1.0 µM) is “slowed down the rate of the polymerization, but could not suppress it”; in the series with bovine tubulin protein (3.0 µM), “suppress tubulin heterodimer polymerization”; in the series on bovine tubulin protein (10 µM), “block the polymerization almost completely”. Moreover, the IC50 in series [5] was 2.3 nM; in series [7] it was 2.3 to 12 nM. In addition, in series [5], the “IC50 ratio (resistant vs sensitive cells)” value (“IC50 ratio” for short) is listed as 0.96. Further, in series [1], the “effect on blood vessel growth and integrity” value is reported as “ineffective”. In [1], the “growth of the blood vessels (change in relative surface area)” value was “significantly suppressed”. For the same compound, the “vascular integrity (discontinuity of the vessels)” value in series [1] is recorded as “significantly suppressed”. Further, the plasma concentration turned out to be 21 nM in series [6] (PO 10 mg/kg, 1 h post-dosing); 17 nM in series [6] (PO 10 mg/kg, 4 h post-dosing); 54 nM in series [6] (PO 20 mg/kg, 1 h post-dosing); 29 nM in series [6] (PO 20 mg/kg, 4 h post-dosing); 309 nM in series [6] (PO 40 mg/kg, 1 h post-dosing); 76 nM in series [6] (PO 40 mg/kg, 4 h post-dosing).
Regarding `CCC[C@H](Nc1nc(-c2ccc(NC(=O)NCC)c(OC)c2)ncc1C)c1cccnc1` [CYT997, lexibulin], the “IC50 ratio” value in series [5] is reported as 3.35. The same compound registered an IC50 in series [5] (Homo sapiens, A2780 ADR) of 183 nM.
`CC[C@]1(O)C[C@H]2CN(CCc3c([nH]c4ccccc34)[C@@](C(=O)OC)(c3cc4c(cc3OC)N(C=O)[C@H]3[C@@](O)(C(=O)OC)[C@H](OC(C)=O)[C@]5(CC)C=CCN6CC[C@]43[C@@H]65)C2)C1` [VinC, vincristine]: the “effect on tubulin polymerization” value in the series with bovine tubulin protein (3.0 µM) is given as “suppress tubulin heterodimer polymerization”. In addition, the “IC50 ratio” value in series [5] was 955. For the same compound, half-maximal inhibition in series [5] (Homo sapiens, A2780 ADR) (IC50) was put at 210 nM.
`Cc1ccc(C(=O)Nc2ccc(S(=O)(=O)O)c3cc(S(=O)(=O)O)cc(S(=O)(=O)O)c23)cc1NC(=O)c1cccc(NC(=O)Nc2cccc(C(=O)Nc3cc(C(=O)Nc4ccc(S(=O)(=O)O)c5cc(S(=O)(=O)O)cc(S(=O)(=O)O)c45)ccc3C)c2)c1` [suramin, reference compound]: in [3] (100 µM, added at t=96 h), the “effect on established cords” value is “complete regression of established cords”.
In the case of `CC(=O)O[C@H]1C(=O)[C@@]2(C)[C@H]([C@H](OC(=O)c3ccccc3)[C@]3(O)C[C@H](OC(=O)[C@H](O)[C@@H](NC(=O)c4ccccc4)c4ccccc4)C(C)=C1C3(C)C)[C@]1(OC(C)=O)CO[C@@H]1C[C@@H]2O` [PTX, paclitaxel], the “effect on tubulin polymerization” value in the series on bovine tubulin protein (3.0 µM) was “effective stabilizer of tubulin polymerization”. Moreover, in [5], the “IC50 ratio” value is on record as 3,115. In addition, the midpoint of inhibition in [5] (Homo sapiens, A2780 ADR), the IC50, lay at 810 nM.

For the origin of these results see PMC5417661 (Drug Design, Development and Therapy, 2017).
